Drawing on ChEMBL document CHEMBL1121666, “Synthesis and serotonin-like activity of 2-amino-5,8-dimethoxy-6-methyl-1,2-dihydronaphthalene” (J Med Chem, 1981), this text covers pKa and Incidence for three molecules.

A word on the pKa: it is the negative logarithm of the acid dissociation constant. A low value points to a group that gives up its proton readily.

Data set [1] is described as follows: Acid dissociation constant was determined. The format is ADME.
Data set [2] deals with Rattus norvegicus. Briefly: Compound was evaluated for the incidence of serotonin syndrome […] by intraperitoneal administration at the dose 4 mg/kg; 1/3. It counts as functional. The procedure, abridged: (§1)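 Male Sprague–Dawley rats (200–300 g) were given the racemic hydrochloride salts intraperitoneally at 1–16 mg/kg, following the Sloviter protocol. A rat was scored positive only when forepaw padding, splayed hindlimbs, and head weaving or tremor were all present. Incidence is reported as responders/rats dosed, with […] rats per dose.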

Data set [3] deals with Rattus norvegicus. As to the kind of experiment: Compound was evaluated for the incidence of serotonin syndrome […] by intraperitoneal administration at the dose 8 mg/kg; 0/3. The format is functional. A digest of the protocol:
as §1

Data set [4] concerns Rattus norvegicus. As to the kind of experiment: Compound was evaluated for the incidence of serotonin syndrome […] by intraperitoneal administration at the dose 2 mg/kg; 0/3. The format is functional. A digest of the protocol: as §1
For data set [5], the system named is Rattus norvegicus. As to the kind of experiment: Compound was evaluated for the incidence of serotonin syndrome […] by intraperitoneal administration at the dose 16 mg/kg; 2/3. The format is functional. A digest of the protocol:
as §1

Data set [6] has as its system Rattus norvegicus. Briefly: Compound was evaluated for the incidence of serotonin syndrome […] by intraperitoneal administration at the dose 16 mg/kg; 3/3. The format is functional. A digest of the protocol: as §1
Data set [7] concerns Rattus norvegicus. Briefly: Compound was evaluated for the incidence of serotonin syndrome […] by intraperitoneal administration at the dose 4 mg/kg; 0/8. It counts as functional.
The test system of data set [8] is Rattus norvegicus. Briefly: Compound was evaluated for the incidence of serotonin syndrome […] by intraperitoneal administration at the dose 8 mg/kg; 3/8. The format is functional.

`COc1cc(C2CC2N)c(OC)cc1C` (stereo not given): the pKa in data set [1] worked out at 8.11.
Take `COc1cc(C)c(OC)c2c1CC(N)C=C2.Cl` (stereo not given): the Incidence with Rattus norvegicus [2] amounted to 1; with Rattus norvegicus [3], 0; in the data set on Rattus norvegicus [4], 0; in the data set with Rattus norvegicus [5], 2. The molecule further returned a pKa in data set [1] of 8.93.
Regarding `COc1cc(C)c(OC)c2c1CC(N)CC2.Cl` (stereo not given), the Incidence in the data set with Rattus norvegicus [6] is recorded as 3; with Rattus norvegicus [7], 0; with Rattus norvegicus [4], 0; with Rattus norvegicus [8] it was 3.
